Here are results for 17 compounds from ChEMBL document CHEMBL4382284, “Acrylamide Functional Group Incorporation Improves Drug-like Properties: An Example with EGFR Inhibitors” (ACS Med Chem Lett, 2019).

The test system of data set [1] is A549. The data set is described as follows: Cytotoxicity against human A549 cells after 72 hrs by MTT assay. The conditions noted are these: A549, 72 h. Format: functional, cell-based. In general terms: Tetrazolium assays rely on reduction of a dye to a coloured formazan, in cell work by metabolically active cells.
A short description of data set [2]: Thermodynamic solubility of the compound in pH 7.4 phosphate buffered saline measured after 24 hrs by UV-HPLC analysis. The format is physicochemical. The conditions noted are these: read-out: Therm_solubility.
The nature of data set [3]: Thermodynamic solubility of the compound in 1-octanol solution measured after 24 hrs by UV-HPLC analysis. Format: physicochemical. The conditions noted are these: read-out: Therm_solubility.
Data set [4] is described as follows: 1-Octanol-buffer partition coefficient, log D of compound at pH 7.4 after 24 hrs by shake-flask method. The format is physicochemical. The conditions noted are these: for logD at 24 h: 1-octanol/buffer, pH 7.4. In short, it runs like this:
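Shake-flask partition between 1-octanol and pH 7.4 aqueous solution, mixed at 1/2 (v/v) octanol/aqueous; log D taken at pH 7.4.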

Data set [5] can be described thus: GSH reactivity in pH 7.4 phosphate buffer assessed as half life measured every 15 mins by HPLC analysis. To be noted: phosphate buffer with GSH. The format is physicochemical. The gist of the method: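 Half-life measured on incubation with glutathione at pH 7.4 and 37 °C, compound to glutathione 1/10.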
Data set [6] concerns the target Epidermal growth factor receptor (Homo sapiens, UniProt P00533). The data set is described as follows: Inhibition of human EGFR using poly[Glu:Tyr] (4:1) as substrate measured after 20 mins in presence of [gamma33P]ATP by filter-binding assay.
In data set [7] the test system is Vero. Nature of the data set: Cytotoxicity against African green monkey Vero cells assessed as reduction in cell viability after 72 hrs by MTT assay. Format: ADME, cell-based. To be noted: Chlorocebus sabaeus.
Data set [8] can be described thus: Cytotoxicity against human FHS cells assessed as reduction in cell viability after 72 hrs by MTT assay.
In data set [9] the target is Voltage-gated inwardly rectifying potassium channel KCNH2 (Homo sapiens, UniProt Q12809). Nature of the data set: Inhibition of human ERG.
Voltage-gated inwardly rectifying potassium channel KCNH2, sequence (Q12809 whole entry): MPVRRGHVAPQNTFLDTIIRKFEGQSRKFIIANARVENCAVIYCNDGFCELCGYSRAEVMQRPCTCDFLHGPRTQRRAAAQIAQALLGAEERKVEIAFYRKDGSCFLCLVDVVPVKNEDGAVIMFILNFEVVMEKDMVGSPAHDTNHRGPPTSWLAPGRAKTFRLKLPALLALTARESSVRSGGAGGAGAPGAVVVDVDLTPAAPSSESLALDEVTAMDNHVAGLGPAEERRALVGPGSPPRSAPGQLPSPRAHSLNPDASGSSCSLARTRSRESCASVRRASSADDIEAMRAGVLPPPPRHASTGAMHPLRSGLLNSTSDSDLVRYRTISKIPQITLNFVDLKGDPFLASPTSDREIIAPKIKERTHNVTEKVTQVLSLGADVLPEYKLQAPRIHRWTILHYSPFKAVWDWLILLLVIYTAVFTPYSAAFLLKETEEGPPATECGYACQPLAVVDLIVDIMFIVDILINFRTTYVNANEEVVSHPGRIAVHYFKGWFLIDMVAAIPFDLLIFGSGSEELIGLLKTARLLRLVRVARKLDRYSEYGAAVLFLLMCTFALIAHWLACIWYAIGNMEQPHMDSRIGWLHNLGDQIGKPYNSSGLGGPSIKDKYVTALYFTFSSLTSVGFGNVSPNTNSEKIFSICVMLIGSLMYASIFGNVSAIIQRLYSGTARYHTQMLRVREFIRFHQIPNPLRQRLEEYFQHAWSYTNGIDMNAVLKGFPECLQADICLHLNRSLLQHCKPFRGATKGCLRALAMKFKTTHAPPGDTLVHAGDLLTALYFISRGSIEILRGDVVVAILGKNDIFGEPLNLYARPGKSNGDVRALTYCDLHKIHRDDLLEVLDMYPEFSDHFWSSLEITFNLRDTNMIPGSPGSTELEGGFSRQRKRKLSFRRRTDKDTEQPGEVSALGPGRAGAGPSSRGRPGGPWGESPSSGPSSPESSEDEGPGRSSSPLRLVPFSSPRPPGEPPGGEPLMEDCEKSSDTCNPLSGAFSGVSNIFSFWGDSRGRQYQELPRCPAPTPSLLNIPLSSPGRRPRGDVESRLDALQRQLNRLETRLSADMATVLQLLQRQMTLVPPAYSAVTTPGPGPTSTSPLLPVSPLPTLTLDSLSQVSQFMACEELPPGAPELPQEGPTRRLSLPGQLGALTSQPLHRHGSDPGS

≈ marks a conversion by molar mass, not a printed value.

Epidermal growth factor receptor, sequence (P00533 whole entry): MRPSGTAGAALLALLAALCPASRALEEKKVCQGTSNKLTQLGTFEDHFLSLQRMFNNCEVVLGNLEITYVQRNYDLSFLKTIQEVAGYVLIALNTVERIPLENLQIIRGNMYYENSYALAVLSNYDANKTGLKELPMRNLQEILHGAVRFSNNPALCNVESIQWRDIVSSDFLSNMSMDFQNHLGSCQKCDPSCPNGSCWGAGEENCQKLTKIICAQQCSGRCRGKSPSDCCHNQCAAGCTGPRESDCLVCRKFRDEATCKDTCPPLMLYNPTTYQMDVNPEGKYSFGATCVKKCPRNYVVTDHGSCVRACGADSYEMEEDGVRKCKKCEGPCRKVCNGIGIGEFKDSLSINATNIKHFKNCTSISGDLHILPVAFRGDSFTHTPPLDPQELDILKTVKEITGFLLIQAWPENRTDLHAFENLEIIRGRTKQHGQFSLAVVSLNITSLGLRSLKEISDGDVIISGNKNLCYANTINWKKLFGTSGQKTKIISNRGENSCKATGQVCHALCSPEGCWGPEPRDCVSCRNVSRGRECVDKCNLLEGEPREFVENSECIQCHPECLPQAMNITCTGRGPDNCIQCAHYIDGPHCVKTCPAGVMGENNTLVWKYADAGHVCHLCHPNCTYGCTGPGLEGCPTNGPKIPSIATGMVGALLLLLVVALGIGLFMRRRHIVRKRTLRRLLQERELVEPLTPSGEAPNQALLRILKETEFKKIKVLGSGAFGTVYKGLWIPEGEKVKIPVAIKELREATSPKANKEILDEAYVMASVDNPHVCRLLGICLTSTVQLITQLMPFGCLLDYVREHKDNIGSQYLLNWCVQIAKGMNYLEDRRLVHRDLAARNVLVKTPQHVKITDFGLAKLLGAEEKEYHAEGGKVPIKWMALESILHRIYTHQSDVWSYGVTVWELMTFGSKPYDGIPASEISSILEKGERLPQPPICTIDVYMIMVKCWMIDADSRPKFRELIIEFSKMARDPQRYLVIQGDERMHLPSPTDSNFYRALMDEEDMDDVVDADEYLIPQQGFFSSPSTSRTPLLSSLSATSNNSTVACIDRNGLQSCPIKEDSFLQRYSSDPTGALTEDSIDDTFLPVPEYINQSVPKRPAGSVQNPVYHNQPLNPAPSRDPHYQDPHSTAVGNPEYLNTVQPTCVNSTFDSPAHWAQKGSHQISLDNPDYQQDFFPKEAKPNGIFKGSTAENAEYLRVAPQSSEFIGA

The term IC50 denotes the concentration that gives 50% inhibition. In general, logD refers to lipophilicity at a set pH, counting ionised and neutral species. The half-life is the time needed for the level to fall by half in the phase considered. `C=CC(=O)N(c1cccc(Cl)c1F)c1ncnc2cc(OC)c(OC(=O)N3CCN(C)C[C@H]3C)cc12` returned an IC50 in data set [1] of 6100 nM. The solubility thermodynamic at 24 h came out at 30 µM (≈ 15.4 µg/mL) in data set [2] and 5020 µM (≈ 2580 µg/mL) in [3]. This compound also returned a logD at 24 h in data set [4] of 2.46. The half-life in [5] was 27.5 min.
On to `COc1cc2ncnc(Nc3ccc(F)c(Cl)c3)c2cc1OCCCN1CCOCC1` [GEFITINIB], for which the solubility thermodynamic at 24 h in data set [2] was less than 10 µM; in data set [3] it was 1400 µM (≈ 626 µg/mL). The pH-dependent lipophilicity (logD) in data set [4] (octanol/water, pH 7.4, 24 h) was found to be 2.41.
In turn, `COc1cc2ncnc(Nc3cccc(Cl)c3F)c2cc1OC(=O)N1CCN(C)C[C@H]1C` [AZD-3759] registered an IC50 in data set [1] of 28700 nM. Also, the solubility thermodynamic at 24 h came to 20 µM (≈ 9.2 µg/mL) in [2] and 4540 µM (≈ 2090 µg/mL) in [3]. Also, the logD at 24 h in data set [4] came out at 2.84.
Consider `C=CC(=O)N(c1ccc(F)c(Cl)c1)c1ncnc2cc(OC)c(OCCCN3CCOCC3)cc12`, for which the IC50 was 65.2 nM in [6]; 150 nM in [1]; more than 10000 nM in data set [7]; more than 10000 nM in [8]; more than 10000 nM in data set [9]. Besides, the solubility thermodynamic at 24 h in data set [2] was 1650 µM (≈ 827 µg/mL); in data set [3], 4540 to 4940 µM (≈ 2270 to 2470 µg/mL). The same compound displayed a logD at 24 h in data set [4] of 2.01. Further, in [5], the half-life came to 85.1 min. Further, the “inhibition (INH)” value in data set [9] (human) is 20%.
Regarding `C=CC(=O)N(c1cccc(C(F)(F)F)c1)c1ncnc2cc(OC)c(OCCCN3CCOCC3)cc12`, the IC50 in data set [6] was 844 nM.
Still for that read-out and setting: next, `C=CC(=O)N(c1ccc(F)c(C(F)(F)F)c1)c1ncnc2cc(OC)c(OCCCN3CCOCC3)cc12`: more than 1000 nM; `C=CC(=O)N(c1ccc(OC)cc1F)c1ncnc2cc(OC)c(OCCCN3CCOCC3)cc12`: more than 1000 nM.
Consider `C=CC(=O)N(c1cccc(Cl)c1F)c1ncnc2cc(OC)c(OCCCN3CCOCC3)cc12`, for which the IC50 was found to be 52.6 nM in data set [6] and 450 nM in [1]. The solubility thermodynamic at 24 h in data set [2] stood at 1200 µM (≈ 601 µg/mL); in data set [3], 5600 µM (≈ 2810 µg/mL). In addition, the logD at 24 h in data set [4] worked out at 2.64. In addition, in data set [5], the half-life is 49 min.
Take `C=CC(=O)N(c1ccc(Cl)cc1F)c1ncnc2cc(OC)c(OCCCN3CCOCC3)cc12`: the IC50 in data set [6] was 234 nM.
Turning to `C=CC(=O)N(c1cc(Cl)ccc1F)c1ncnc2cc(OC)c(OCCCN3CCOCC3)cc12`, the IC50 in data set [6] worked out at 133 nM.
In the case of `C=CC(=O)N(c1ccc(Cl)c(Cl)c1)c1ncnc2cc(OC)c(OCCCN3CCOCC3)cc12`, the IC50 was determined as 31.7 nM in [6] and 5720 nM in data set [1]. The values for the solubility thermodynamic at 24 h in [2] and in data set [3] were 630 µM (≈ 326 µg/mL) and 4470 µM (≈ 2310 µg/mL), respectively. The compound also displayed a logD at 24 h in data set [4] of 3.57. Moreover, the half-life in data set [5] worked out at 17 min.
As to `C=CC(=O)N(c1ccc(F)cc1F)c1ncnc2cc(OC)c(OCCCN3CCOCC3)cc12`, in [6], the IC50 came to 302 nM.
As for `C=CC(=O)N(c1cc(F)c(F)cc1F)c1ncnc2cc(OC)c(OCCCN3CCOCC3)cc12`, the 50% inhibitory concentration (IC50) in [6] worked out at 500 nM.
Turning to `COc1cc2ncnc(Nc3cccc(Cl)c3F)c2cc1OCCCN1CCOCC1`, half-maximal inhibition in data set [1] (IC50) was put at 7510 nM.
With `COc1cc2ncnc(Nc3ccc(Cl)c(Cl)c3)c2cc1OCCCN1CCOCC1`, the IC50 was determined as 1 nM in [6] and 24700 nM in data set [1]. In data set [3], the solubility thermodynamic at 24 h was 4570 µM (≈ 2120 µg/mL).
Regarding `C=CC(=O)N(c1ccc(F)c(F)c1)c1ncnc2cc(OC)c(OCCCN3CCOCC3)cc12`, the IC50 in data set [6] was 368 nM.
The same measure, in the same setting: the figure for `C=CC(=O)N(c1ccc(F)c(C)c1)c1ncnc2cc(OC)c(OCCCN3CCOCC3)cc12` is 499 nM.
